The source made the active and inactive calls. The rule behind the calls is not given here. Where a SMILES comes first, the peptide text is derived from it. [ ]: non-standard residue; d: D form. The star is where a group is joined. Orotyl(5-F) = O=C(c1[nH]c(=O)[nH]c(=O)c1F)*; Dap = NC[C@H](N)C(=O)O
Key:
[1] = molecular target: T1, Beta-secretase 1 (Homo sapiens, UniProt P56817); test: Inhibition of human recombinant BACE1 using 7-methoxycoumarin-4-yl)acetyl-Ser-Glu-Val-Asn-Leu*Asp-Ala- Glu-Phe-Arg-Lys(2,4-dinitrophenyl)-Arg-Arg-NH2 as substrate at 2 uM by FRET assay
Outline: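 Recombinant human BACE1 incubated with FRET substrate and 2.0 μM compound in incubation buffer for 1 h. The N-terminal substrate cleavage fragment was measured by RP-HPLC with fluorescence detection.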

[2] = molecular target: T1, Beta-secretase 1; test: Inhibition of human recombinant BACE1 using 7-methoxycoumarin-4-yl)acetyl-Ser-Glu-Val-Asn-Leu*Asp-Ala- Glu-Phe-Arg-Lys(2,4-dinitrophenyl)-Arg-Arg-NH2 as substrate by FRET assay
Outline: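 Recombinant human BACE1 and FRET substrate incubated 1 h in incubation buffer with compound at 2.0 or 0.2 μM. The N-terminal cleavage fragment was analysed by reverse-phase HPLC with fluorescence detection.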

[3] = molecular target: T1, Beta-secretase 1; test: Inhibition of human recombinant BACE1 using 7-methoxycoumarin-4-yl)acetyl-Ser-Glu-Val-Asn-Leu*Asp-Ala- Glu-Phe-Arg-Lys(2,4-dinitrophenyl)-Arg-Arg-NH2 as substrate at 0.2 uM by FRET assay
Outline: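 Recombinant human BACE1 incubated with FRET substrate and 0.2 μM compound in incubation buffer for 1 h. The N-terminal cleavage fragment of the substrate was quantified by RP-HPLC with fluorescence detection.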

[4] = molecular target: T1, Beta-secretase 1; test: Activity of human recombinant BACE1 after 1 hr
Outline: (§1)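 Peptides incubated with recombinant human BACE1 for 1 or 24 h in buffer, at the same BACE1 and peptide concentrations as the inhibition assay. The buffer was analysed by HPLC for the product of cleavage at the P1–P1′ amide bond.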

[5] = molecular target: T1, Beta-secretase 1; test: Activity of human recombinant BACE1 after 24 hrs; outline: as §1

T1 sequence (P56817 whole entry, the tested form may be a part): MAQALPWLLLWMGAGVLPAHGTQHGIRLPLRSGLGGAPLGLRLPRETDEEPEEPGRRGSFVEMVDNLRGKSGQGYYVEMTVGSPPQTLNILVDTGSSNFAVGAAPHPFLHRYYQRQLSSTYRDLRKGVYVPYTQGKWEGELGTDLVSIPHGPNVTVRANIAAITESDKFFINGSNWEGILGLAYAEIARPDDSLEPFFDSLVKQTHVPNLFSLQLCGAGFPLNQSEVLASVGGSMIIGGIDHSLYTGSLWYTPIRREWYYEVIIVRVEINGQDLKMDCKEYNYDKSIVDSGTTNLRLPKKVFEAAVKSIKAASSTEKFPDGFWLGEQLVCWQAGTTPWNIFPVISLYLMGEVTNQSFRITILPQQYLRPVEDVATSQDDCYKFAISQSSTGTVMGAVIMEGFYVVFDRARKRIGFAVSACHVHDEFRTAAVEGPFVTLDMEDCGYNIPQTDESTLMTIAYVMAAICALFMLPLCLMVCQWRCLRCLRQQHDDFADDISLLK

Row | inhibition [1] | IC50 [2] | inhibition [3] | Activity [4] | Activity [5] | Compound
1 | 6% | – | – | – | – | CC(C)C[C@H](NC(=O)[C@@H](NC(=O)[C@@H](N)CCC(=O)O)C(C)C)C(=O)N[C@@H](Cc1ccccc1)C(=O)N[C@@H](CO)C(=O)N[C@@H](C)C(=O)N[C@@H](CCC(=O)O)C(=O)N[C@@H](Cc1ccccc1)C(=O)O
2 | 94% | 82 nM | 69% | – | – | CC(C)C[C@H](NC(=O)[C@@H](NC(=O)[C@@H](N)CNC(=O)c1[nH]c(=O)[nH]c(=O)c1F)C(C)C)C(=O)N[C@@H](Cc1ccccc1)C(=O)N[C@@H](C(=O)O)C(C)C
3 | < 5% | – | – | – | – | CC(C)[C@H](NC(=O)[C@@H](N)CNC(=O)c1[nH]c(=O)[nH]c(=O)c1F)C(=O)N[C@@H](CC(N)=O)C(=O)N[C@@H](Cc1ccccc1)C(=O)O (H-[Dap](Orotyl(5-F))VNF-OH)
4 | 10% | – | – | – | – | CC(C)[C@H](NC(=O)[C@@H](N)CCC(=O)O)C(=O)N[C@@H](CCCCN)C(=O)N[C@@H](Cc1ccccc1)C(=O)O (H-EVKF-OH)
5 | 29% | – | – | – | – | CC(C)C[C@H](NC(=O)[C@@H](NC(=O)[C@@H](N)CCC(=O)O)C(C)C)C(=O)N[C@@H](Cc1ccccc1)C(=O)N[C@H](CC(N)=O)C(=O)O
6 | 94% | 138 nM | 57% | inactive | inactive | CC(C)C[C@H](NC(=O)[C@@H](NC(=O)[C@@H](N)CNC(=O)c1[nH]c(=O)[nH]c(=O)c1F)C(C)C)C(=O)N[C@@H](Cc1ccccc1)C(=O)N[C@H](CO)C(=O)O
7 | < 5% | – | – | – | – | CC(C)C[C@H](NC(=O)[C@@H](NC(=O)[C@@H](N)CCC(=O)O)C(C)C)C(=O)N[C@@H](Cc1ccccc1)C(=O)N[C@@H](CS)C(=O)N[C@@H](C)C(=O)N[C@@H](CCC(=O)O)C(=O)N[C@@H](Cc1ccccc1)C(=O)O
8 | 92% | 141 nM | 58% | – | – | CC(C)[C@H](NC(=O)[C@@H](N)CNC(=O)c1[nH]c(=O)[nH]c(=O)c1F)C(=O)N[C@@H](CC1CCCCC1)C(=O)N[C@@H](Cc1ccccc1)C(=O)N[C@H](CC(N)=O)C(=O)O
9 | 28% | – | – | – | – | CC(C)C[C@H](NC(=O)[C@@H](NC(=O)[C@@H](N)CCC(=O)O)C(C)C)C(=O)N[C@@H](Cc1ccccc1)C(=O)N[C@H](CS)C(=O)N[C@@H](C)C(=O)N[C@@H](CCC(=O)O)C(=O)N[C@@H](Cc1ccccc1)C(=O)O
10 | 95% | 86 nM | 65% | inactive | inactive | CC(C)C[C@H](NC(=O)[C@@H](NC(=O)[C@@H](N)CNC(=O)c1[nH]c(=O)[nH]c(=O)c1F)C(C)C)C(=O)N[C@@H](Cc1ccccc1)C(=O)N[C@H](CC(N)=O)C(=O)O
11 | 93% | 169 nM | 53% | – | – | CC(C)C[C@H](NC(=O)[C@@H](NC(=O)[C@@H](N)CNC(=O)c1[nH]c(=O)[nH]c(=O)c1F)C(C)C)C(=O)N[C@@H](Cc1ccccc1)C(=O)N[C@H](C)C(=O)O
12 | 85% | 263 nM | 48% | inactive | inactive | CC(C)C[C@H](NC(=O)[C@@H](NC(=O)[C@@H](N)CNC(=O)c1[nH]c(=O)[nH]c(=O)c1F)C(C)C)C(=O)N[C@@H](Cc1ccccc1)C(=O)N[C@@H](CO)C(=O)O
13 | 8% | – | – | – | – | CC(C)C[C@H](NC(=O)[C@@H](NC(=O)[C@@H](N)CCC(=O)O)C(C)C)C(=O)N[C@@H](Cc1ccccc1)C(=O)O (H-EVLF-OH)
14 | 7% | – | – | – | – | CC(C)C[C@H](NC(=O)[C@@H](NC(=O)[C@@H](N)CCC(=O)O)C(C)C)C(=O)N[C@@H](Cc1ccccc1)C(=O)N[C@@H](CN)C(=O)N[C@@H](C)C(=O)N[C@@H](CCC(=O)O)C(=O)N[C@@H](Cc1ccccc1)C(=O)O
15 | 23% | – | – | – | – | CC(C)C[C@H](NC(=O)[C@@H](NC(=O)[C@@H](N)CCC(=O)O)C(C)C)C(=O)N[C@@H](Cc1ccccc1)C(=O)N[C@H](CO)C(=O)O
16 | 89% | 173 nM | 56% | inactive | inactive | CC(C)C[C@H](NC(=O)[C@@H](NC(=O)[C@@H](N)CNC(=O)c1[nH]c(=O)[nH]c(=O)c1F)C(C)C)C(=O)N[C@@H](Cc1ccccc1)C(=O)N[C@@H](CC(N)=O)C(=O)O
17 | 28% | – | – | – | – | CC(C)C[C@H](NC(=O)[C@@H](NC(=O)[C@@H](N)CCC(=O)O)C(C)C)C(=O)N[C@@H](Cc1ccccc1)C(=O)N[C@H](CO)C(=O)N[C@@H](C)C(=O)N[C@@H](CCC(=O)O)C(=O)N[C@@H](Cc1ccccc1)C(=O)O
18 | 15% | – | – | – | – | CC(C)C[C@H](NC(=O)[C@@H](NC(=O)[C@@H](N)CCC(=O)O)C(C)C)C(=O)N[C@@H](Cc1ccccc1)C(=O)N[C@H](CN)C(=O)N[C@@H](C)C(=O)N[C@@H](CCC(=O)O)C(=O)N[C@@H](Cc1ccccc1)C(=O)O
19 | 92% | 163 nM | 54% | – | – | CC(C)[C@H](NC(=O)[C@@H](N)CNC(=O)c1[nH]c(=O)[nH]c(=O)c1F)C(=O)N[C@@H](CC1CCCCC1)C(=O)N[C@@H](Cc1ccccc1)C(=O)N[C@H](CO)C(=O)O
20 | < 5% | – | – | – | – | CC(C)[C@H](NC(=O)[C@@H](N)CNC(=O)c1[nH]c(=O)[nH]c(=O)c1F)C(=O)N[C@@H](CC(N)=O)C(=O)N[C@@H](Cc1ccccc1)C(=O)N[C@@H](CC(N)=O)C(=O)O (H-[Dap](Orotyl(5-F))VNFN-OH)
21 | 90% | 184 nM | 54% | Active | Active | CC(C)C[C@H](NC(=O)[C@@H](NC(=O)[C@@H](N)CNC(=O)c1[nH]c(=O)[nH]c(=O)c1F)C(C)C)C(=O)N[C@@H](Cc1ccccc1)C(=O)O (H-[Dap](Orotyl(5-F))VLF-OH)
22 | < 5% | – | – | – | – | CC(C)[C@H](NC(=O)[C@@H](N)CCC(=O)O)C(=O)N[C@@H](CC(N)=O)C(=O)N[C@@H](Cc1ccccc1)C(=O)O (H-EVNF-OH)

Row | Compound | inhibition [1] | IC50 [2] | inhibition [3] | Activity [4] | Activity [5]
23 | CC(C)C[C@H](NC(=O)[C@@H](NC(=O)[C@@H](N)CNC(=O)c1[nH]c(=O)[nH]c(=O)c1F)C(C)C)C(=O)N[C@@H](Cc1ccccc1)[C@@H](O)C(=O)Nc1cccc(C(=O)O)c1 | – | 26 nM | – | – | –
